How the values were obtained:
[1] = Cytotoxicity against pig LLC-PK11 cells; format: cell-based; details: Sus scrofa
Method in brief: (§1)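 Cytotoxicity was run in parallel on three mammalian lines: LLC-PK11 (pig kidney epithelial cells), HepG2 (human hepatoma cells) and Vero (monkey kidney […]). Compounds with no cytotoxicity up to the highest tested concentration, 48, were recorded as NC.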

[2] = Selectivity index, IC50 for african green monkey (Cercopithecus aethiops) Vero cells to IC50 for chloroquine-resistant Plasmodium falciparum W2
[3] = Selectivity index, IC50 for african green monkey (Cercopithecus aethiops) Vero cells to IC50 for chloroquine-sensitive Plasmodium falciparum D6; format: functional
Method in brief: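 The selectivity index of antimalarial activity was calculated from Vero cell cytotoxicity relative to the antiplasmodial IC50 against each P. falciparum clone (D6 or W2).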

Plasmodium falciparum [4] = assay: Antiplasmodial activity against chloroquine-resistant Plasmodium falciparum W2 by LDH release assay; format: functional, organism-based
HepG2 = assay: Cytotoxicity against human HepG2 cells; format: cell-based; method in brief: as §1
Vero = assay: Cytotoxicity against african green monkey Vero cells; format: cell-based; details: Chlorocebus sabaeus; method in brief: as §1
Plasmodium falciparum [5] = assay: Antiplasmodial activity against chloroquine-sensitive Plasmodium falciparum D6 by LDH release assay; format: functional, organism-based

SMILES | IC50 [1] | Selectivity Index [2] | Selectivity Index [3] | IC50 (Plasmodium falciparum [4]) | IC50 (HepG2) | IC50 (Vero) | IC50 (Plasmodium falciparum [5])
COc1cc(Nc2nc(NCCCNc3ccnc4cc(Cl)ccc34)nc(N3CCOCC3)n2)cc(OC)c1 | 8300 nM | 148.6 | 130.8 | 220 nM | 25400 nM | 32700 nM | 250 nM
Clc1ccc2c(NCCCNc3nc(NC4CCCCC4)nc(N4CCCCC4)n3)ccnc2c1 | 10500 nM | 15.4 | 19.7 | 2220 nM | 8300 nM | 34300 nM | 1740 nM
C[C@@H]1CC[C@H]2[C@@H](C)C(=O)O[C@@H]3O[C@@]4(C)CC[C@@H]1[C@]32OO4 [ARTEMISININ] | – | >670 | >500 | 25 nM | – | – | 30 nM
COc1cccc2c1C(=O)c1c(O)c3c(c(O)c1C2=O)C[C@@](O)(C(=O)CO)C[C@@H]3O[C@H]1C[C@H](N)[C@H](O)[C@H](C)O1 [DOXORUBICIN] | 850 nM | – | – | – | 420 nM | 20000 nM | –

— ChEMBL document CHEMBL1153115, “Synthesis, antimalarial activity and cytotoxicity of 4-aminoquinoline-triazine conjugates” (Bioorg Med Chem Lett, 2010)
